Measured values taken from ChEMBL document CHEMBL3352316, “Optimization of physicochemical properties and safety profile of novel bacterial topoisomerase type II inhibitors (NBTIs) with activity against Pseudomonas aeruginosa” (Bioorg Med Chem, 2014).
Values after ≈ are worked out from the molar mass of the structure shown.

Assays:
[1] = target: T1, A-type voltage-gated potassium channel KCND3 (Homo sapiens, UniProt Q9UK17); assay: Inhibition of potassium channel Kv4.3 (unknown origin)
T1 sequence (Q9UK17 whole entry): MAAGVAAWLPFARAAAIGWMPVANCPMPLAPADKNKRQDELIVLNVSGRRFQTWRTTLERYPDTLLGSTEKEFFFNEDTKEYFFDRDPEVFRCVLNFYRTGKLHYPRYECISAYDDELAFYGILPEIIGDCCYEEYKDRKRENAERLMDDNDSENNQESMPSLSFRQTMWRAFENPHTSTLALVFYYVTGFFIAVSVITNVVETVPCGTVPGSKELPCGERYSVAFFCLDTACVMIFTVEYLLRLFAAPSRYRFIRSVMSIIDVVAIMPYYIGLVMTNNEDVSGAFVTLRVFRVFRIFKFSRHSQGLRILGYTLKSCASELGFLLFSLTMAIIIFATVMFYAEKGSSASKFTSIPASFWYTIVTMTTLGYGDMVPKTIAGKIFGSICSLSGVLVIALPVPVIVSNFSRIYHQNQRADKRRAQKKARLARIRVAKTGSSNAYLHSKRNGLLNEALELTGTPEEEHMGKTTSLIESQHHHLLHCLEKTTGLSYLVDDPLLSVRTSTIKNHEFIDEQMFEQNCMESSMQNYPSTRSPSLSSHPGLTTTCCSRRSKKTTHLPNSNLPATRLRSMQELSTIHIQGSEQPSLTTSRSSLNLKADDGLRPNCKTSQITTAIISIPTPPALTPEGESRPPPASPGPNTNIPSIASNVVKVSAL
How it was run: (§1)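 Automated IonWorks patch clamp was run on CHO or HEK cells expressing each channel. A channel-specific voltage pulse was applied before compound and again about 3 min after addition.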

[2] = target: Potassium voltage-gated channel subfamily A member 5 (Homo sapiens, UniProt P22460); assay: Inhibition of potassium channel Kv1.5 (unknown origin); how it was run: as §1
Potassium voltage-gated channel subfamily A member 5, sequence (P22460 whole entry): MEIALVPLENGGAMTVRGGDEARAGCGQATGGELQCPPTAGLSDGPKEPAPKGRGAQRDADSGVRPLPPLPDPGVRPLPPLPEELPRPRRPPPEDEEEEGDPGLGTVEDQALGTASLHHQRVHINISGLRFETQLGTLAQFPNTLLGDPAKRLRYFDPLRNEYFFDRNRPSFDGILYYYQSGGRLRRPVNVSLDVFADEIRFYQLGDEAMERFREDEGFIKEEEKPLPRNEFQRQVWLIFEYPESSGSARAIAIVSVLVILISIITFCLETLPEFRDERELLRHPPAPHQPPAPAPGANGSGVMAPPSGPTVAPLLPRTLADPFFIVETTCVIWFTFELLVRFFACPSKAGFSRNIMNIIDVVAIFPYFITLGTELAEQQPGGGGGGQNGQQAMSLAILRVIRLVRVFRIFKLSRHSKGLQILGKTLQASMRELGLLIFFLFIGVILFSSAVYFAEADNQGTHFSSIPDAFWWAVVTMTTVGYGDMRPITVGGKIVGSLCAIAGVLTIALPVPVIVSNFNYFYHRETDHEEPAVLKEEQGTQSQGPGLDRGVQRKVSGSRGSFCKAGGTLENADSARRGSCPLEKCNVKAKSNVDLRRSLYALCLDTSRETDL

[3] = Half life in beagle dog at 10 mg/kg, iv; assay type: ADME, organism-based, Canis lupus familiaris; set-up: dose 10 mg/kg, route intravenous; settings: in vivo
How it was run: (§2)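 Male rats (Wistar Han) and Beagle dogs received 10 mg/kg as a 15 min iv infusion. Serial 200 µL whole-blood samples were taken from 0 to 24 h. Plasma levels were measured by LC–MS/MS against a standard curve after methanol protein precipitation. Parameters were estimated non-compartmentally.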

[4] = target: Sodium channel protein type 5 subunit alpha (Homo sapiens, UniProt Q14524); assay: Inhibition of […] channel Nav1.5 (unknown origin); how it was run: as §1
Sodium channel protein type 5 subunit alpha, sequence (Q14524 whole entry): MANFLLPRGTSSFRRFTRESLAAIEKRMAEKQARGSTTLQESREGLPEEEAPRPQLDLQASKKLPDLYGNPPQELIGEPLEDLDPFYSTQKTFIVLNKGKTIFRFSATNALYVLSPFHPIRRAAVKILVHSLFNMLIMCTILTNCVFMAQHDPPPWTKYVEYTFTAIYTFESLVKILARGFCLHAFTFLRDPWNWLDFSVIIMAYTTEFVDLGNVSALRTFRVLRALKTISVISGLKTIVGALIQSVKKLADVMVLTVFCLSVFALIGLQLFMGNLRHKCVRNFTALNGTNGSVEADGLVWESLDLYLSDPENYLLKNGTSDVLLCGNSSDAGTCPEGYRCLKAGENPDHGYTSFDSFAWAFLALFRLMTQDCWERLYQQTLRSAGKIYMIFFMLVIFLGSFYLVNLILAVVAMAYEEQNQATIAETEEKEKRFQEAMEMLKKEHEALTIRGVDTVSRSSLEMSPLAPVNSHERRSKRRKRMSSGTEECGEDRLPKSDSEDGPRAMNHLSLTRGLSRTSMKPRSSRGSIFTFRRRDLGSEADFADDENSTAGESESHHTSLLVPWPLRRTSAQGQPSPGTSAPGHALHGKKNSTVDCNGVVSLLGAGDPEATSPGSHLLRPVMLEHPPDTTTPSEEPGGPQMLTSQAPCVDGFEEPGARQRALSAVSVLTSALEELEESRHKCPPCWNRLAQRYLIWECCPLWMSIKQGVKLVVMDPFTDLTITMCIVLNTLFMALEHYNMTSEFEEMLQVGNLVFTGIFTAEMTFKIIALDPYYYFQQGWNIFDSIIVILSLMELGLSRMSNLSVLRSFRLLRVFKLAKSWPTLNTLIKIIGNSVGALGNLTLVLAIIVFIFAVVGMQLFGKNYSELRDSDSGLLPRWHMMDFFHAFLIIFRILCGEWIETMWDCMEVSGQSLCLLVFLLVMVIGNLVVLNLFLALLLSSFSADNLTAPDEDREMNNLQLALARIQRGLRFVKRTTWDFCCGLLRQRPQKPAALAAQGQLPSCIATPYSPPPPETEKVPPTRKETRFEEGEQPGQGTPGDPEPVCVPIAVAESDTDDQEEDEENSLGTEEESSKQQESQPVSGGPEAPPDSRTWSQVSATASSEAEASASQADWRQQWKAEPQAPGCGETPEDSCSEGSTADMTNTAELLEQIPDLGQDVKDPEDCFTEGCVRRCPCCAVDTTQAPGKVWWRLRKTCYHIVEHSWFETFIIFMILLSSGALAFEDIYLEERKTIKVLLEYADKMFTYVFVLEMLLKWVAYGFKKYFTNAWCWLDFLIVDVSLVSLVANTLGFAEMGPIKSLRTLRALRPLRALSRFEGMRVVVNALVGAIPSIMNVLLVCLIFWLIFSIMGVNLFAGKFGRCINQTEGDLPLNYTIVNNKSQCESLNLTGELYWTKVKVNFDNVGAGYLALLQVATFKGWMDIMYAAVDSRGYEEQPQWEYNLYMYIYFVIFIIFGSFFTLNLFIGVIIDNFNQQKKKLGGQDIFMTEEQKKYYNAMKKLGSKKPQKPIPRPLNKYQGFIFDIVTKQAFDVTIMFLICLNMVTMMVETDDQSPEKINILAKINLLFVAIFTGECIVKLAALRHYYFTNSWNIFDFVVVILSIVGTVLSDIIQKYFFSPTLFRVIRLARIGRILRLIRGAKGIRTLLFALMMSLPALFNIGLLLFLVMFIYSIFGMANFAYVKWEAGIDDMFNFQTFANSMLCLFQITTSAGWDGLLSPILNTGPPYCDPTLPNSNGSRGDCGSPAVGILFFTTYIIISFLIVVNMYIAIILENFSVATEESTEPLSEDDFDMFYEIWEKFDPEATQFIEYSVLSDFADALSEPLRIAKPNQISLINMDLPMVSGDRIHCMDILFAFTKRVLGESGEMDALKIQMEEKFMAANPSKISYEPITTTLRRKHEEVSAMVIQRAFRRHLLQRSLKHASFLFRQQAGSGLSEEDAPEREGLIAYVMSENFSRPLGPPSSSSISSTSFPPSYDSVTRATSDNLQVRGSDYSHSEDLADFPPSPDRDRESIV

[5] = system: Escherichia coli; assay: Antimicrobial activity against Escherichia coli after 18 to 20 hrs by broth microdilution; assay type: functional
How it was run: (§3)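 Broth microdilution followed CLSI guidelines in Mueller Hinton broth. Inocula were grown 18–20 h at 35 °C on blood agar. Compound in DMSO was tested in doubling dilutions from 64 to 0.06 µg/mL, at 2% DMSO final. Plates were incubated 18–20 h and read at OD 620 nm. MIC was taken as the concentration giving >90% growth inhibition.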

[6] = AUC in rat at 10 mg/kg, iv; assay type: ADME, organism-based; set-up: dose 10 mg/kg, route intravenous; settings: plasma; how it was run: as §2
[7] = Aqueous solubility of the compound; assay type: physicochemical; settings: buffer
[8] = target: Voltage-dependent L-type calcium channel subunit alpha-1C (Homo sapiens, UniProt Q13936); assay: Inhibition of […] channel Cav1.2 (unknown origin); how it was run: as §1
Voltage-dependent L-type calcium channel subunit alpha-1C, sequence (Q13936 whole entry): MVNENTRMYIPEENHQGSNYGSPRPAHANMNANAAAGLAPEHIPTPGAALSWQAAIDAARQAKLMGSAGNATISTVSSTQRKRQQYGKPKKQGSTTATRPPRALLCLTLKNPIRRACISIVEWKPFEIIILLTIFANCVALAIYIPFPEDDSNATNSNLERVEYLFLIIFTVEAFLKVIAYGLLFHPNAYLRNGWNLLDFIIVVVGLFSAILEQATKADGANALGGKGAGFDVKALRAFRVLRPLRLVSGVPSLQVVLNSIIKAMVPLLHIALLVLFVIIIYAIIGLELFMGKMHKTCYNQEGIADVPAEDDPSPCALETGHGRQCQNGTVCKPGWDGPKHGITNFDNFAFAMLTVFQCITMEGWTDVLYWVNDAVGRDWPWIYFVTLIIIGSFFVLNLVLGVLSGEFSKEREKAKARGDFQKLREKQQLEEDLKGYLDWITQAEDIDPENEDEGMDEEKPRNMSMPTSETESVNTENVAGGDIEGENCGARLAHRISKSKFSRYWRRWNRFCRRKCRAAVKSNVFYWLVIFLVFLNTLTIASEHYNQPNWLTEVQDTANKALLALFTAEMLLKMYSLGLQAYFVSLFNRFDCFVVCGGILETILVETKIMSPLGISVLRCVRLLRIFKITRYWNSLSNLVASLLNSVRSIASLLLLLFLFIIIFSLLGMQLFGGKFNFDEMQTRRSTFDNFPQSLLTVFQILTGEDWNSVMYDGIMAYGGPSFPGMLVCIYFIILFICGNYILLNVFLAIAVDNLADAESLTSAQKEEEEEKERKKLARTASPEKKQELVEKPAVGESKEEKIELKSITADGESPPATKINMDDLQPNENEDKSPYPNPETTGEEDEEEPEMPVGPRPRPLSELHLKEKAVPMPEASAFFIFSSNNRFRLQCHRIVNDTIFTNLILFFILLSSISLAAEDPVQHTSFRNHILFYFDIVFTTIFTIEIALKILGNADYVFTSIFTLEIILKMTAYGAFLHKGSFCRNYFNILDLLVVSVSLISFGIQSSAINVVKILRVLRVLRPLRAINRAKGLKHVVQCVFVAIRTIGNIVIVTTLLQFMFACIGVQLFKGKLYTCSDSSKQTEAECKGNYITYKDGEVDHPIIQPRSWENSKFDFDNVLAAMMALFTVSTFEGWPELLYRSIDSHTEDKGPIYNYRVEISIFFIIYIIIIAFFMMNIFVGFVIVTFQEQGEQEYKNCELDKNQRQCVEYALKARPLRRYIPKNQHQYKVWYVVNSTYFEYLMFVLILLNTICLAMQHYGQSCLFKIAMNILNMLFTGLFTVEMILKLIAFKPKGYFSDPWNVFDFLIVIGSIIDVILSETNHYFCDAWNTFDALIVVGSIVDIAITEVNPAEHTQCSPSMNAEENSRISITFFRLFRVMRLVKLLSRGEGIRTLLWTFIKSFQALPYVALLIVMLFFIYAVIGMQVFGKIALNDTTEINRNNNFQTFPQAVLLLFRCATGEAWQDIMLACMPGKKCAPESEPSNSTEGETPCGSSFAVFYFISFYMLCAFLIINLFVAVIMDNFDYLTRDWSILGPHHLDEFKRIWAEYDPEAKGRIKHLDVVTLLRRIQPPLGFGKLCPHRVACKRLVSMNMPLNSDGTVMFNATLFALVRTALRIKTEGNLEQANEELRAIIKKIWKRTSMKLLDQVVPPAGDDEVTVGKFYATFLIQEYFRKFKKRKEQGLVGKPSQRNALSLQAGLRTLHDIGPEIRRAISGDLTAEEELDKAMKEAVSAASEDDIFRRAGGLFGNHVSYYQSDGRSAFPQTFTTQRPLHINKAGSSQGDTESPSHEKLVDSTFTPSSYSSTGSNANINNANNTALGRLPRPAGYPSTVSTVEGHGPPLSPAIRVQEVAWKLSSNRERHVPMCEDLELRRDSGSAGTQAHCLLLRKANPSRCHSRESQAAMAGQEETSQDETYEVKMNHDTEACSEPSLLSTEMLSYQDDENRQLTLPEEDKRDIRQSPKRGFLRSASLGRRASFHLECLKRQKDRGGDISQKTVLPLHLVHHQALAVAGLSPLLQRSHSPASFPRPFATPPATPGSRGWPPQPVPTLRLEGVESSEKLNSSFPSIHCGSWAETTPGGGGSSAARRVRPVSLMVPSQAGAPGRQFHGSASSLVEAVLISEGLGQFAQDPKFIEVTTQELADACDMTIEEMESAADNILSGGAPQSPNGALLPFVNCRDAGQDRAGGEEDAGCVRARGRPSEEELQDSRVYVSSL

[9] = Clearance in rat at 10 mg/kg, iv; assay type: ADME, organism-based; set-up: dose 10 mg/kg, route intravenous; settings: in vivo; how it was run: as §2
[10] = Volume of distribution in rat at 10 mg/kg, iv; assay type: ADME, organism-based; set-up: dose 10 mg/kg, route intravenous; settings: in vivo; how it was run: as §2
[11] = system: Pseudomonas aeruginosa; assay: Antimicrobial activity against Pseudomonas aeruginosa PAO1 after 18 to 20 hrs by broth microdilution; assay type: functional; how it was run: as §3
[12] = target: Sodium-dependent noradrenaline transporter (Homo sapiens) (UniProt P23975); assay: Inhibition of NET (unknown origin) at 30 uM
[13] = system: Pseudomonas aeruginosa; assay: Antimicrobial activity against Pseudomonas aeruginosa clinical isolate after 18 to 20 hrs by broth microdilution; assay type: functional; how it was run: as §3
[14] = system: Klebsiella pneumoniae; assay: Antimicrobial activity against Klebsiella pneumoniae after 18 to 20 hrs by broth microdilution; assay type: functional; how it was run: as §3
[15] = target: T2, Potassium voltage-gated channel subfamily KQT member 1 (Homo sapiens, UniProt P51787); assay: Inhibition of potassium channel IKs (unknown origin); how it was run: as §1
T2 sequence (P51787 whole entry): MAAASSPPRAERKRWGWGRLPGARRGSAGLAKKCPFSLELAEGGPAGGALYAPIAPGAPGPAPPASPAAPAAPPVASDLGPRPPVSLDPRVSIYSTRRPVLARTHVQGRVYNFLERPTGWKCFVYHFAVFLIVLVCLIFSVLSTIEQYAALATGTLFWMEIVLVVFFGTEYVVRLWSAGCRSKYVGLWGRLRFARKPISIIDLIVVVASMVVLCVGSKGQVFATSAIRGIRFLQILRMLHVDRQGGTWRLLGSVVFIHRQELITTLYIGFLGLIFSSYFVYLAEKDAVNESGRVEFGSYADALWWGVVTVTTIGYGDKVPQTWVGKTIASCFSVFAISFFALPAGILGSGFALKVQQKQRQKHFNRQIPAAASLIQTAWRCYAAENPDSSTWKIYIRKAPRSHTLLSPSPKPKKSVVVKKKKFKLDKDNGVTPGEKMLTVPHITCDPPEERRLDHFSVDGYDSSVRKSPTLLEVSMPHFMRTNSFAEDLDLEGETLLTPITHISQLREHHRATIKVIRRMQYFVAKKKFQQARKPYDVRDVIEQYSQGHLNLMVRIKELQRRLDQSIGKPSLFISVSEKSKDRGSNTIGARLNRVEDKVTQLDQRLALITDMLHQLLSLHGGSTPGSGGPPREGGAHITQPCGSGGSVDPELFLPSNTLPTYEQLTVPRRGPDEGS

[16] = Clearance in beagle dog at 10 mg/kg, iv; assay type: ADME, organism-based, Canis lupus familiaris; set-up: dose 10 mg/kg, route intravenous; settings: in vivo; how it was run: as §2
[17] = Bioavailability in rat at 10 mg/kg, […]; assay type: ADME, organism-based; settings: in vivo

Row | IC50 [1] | IC50 [2] | half-life [3] | MIC90 [5] | AUC [6] | solubility [7] | clearance [9] | Vd [10] | MIC90 [11] | inhibition [12] | MIC90 [13] | MIC90 [14] | IC50 [15] | clearance [16] | bioavailability [17] | SMILES | IC50 [4] | IC50 [8]
1 | > 100 µM | > 100 µM | 540 min | 1 µg/mL (≈ 2.14 µM) | 3300 ng·h/mL | > 333 µM | 46 mL/min/kg | 9 L/kg | 0.5 µg/mL (≈ 1.07 µM) | 9% | 4 µg/mL (≈ 8.56 µM) | 16 µg/mL (≈ 34.2 µM) | > 333 µM | 14 mL/min/kg | 2% | N[C@@H](Cn1c(=O)cnc2ccc(F)cc21)[C@H]1CC[C@H](NCc2ncc3c(n2)NC(=O)CO3)CC1 | > 333 µM | > 333 µM
2 | > 100 µM | > 100 µM | 780 min | 0.25 µg/mL (≈ 0.538 µM) | 190 ng·h/mL | > 333 µM | 252 mL/min/kg | 23 L/kg | 1 µg/mL (≈ 2.15 µM) | 61% | 4 µg/mL (≈ 8.61 µM) | 4 µg/mL (≈ 8.61 µM) | > 100 µM | 8.5 mL/min/kg | 18% | COc1ccc2ncc(=O)n(CCN3CCC(NCc4ccc5c(n4)NC(=O)CO5)CC3)c2c1 | 92 µM | > 333 µM
